Data from ChEMBL document CHEMBL1154306, “Cembranoid diterpenes from the Caribbean sea whip Eunicea knighti” (2009).
Calls of active or inactive are those of the source. The calls are words filed in the database; no cut-off is given here.

Legend:
Bacillus sp. [1] = assay: Antibacterial activity against Bacillus sp. 10-6DEP at 30 ug/disk after 24 to 48 hrs by disk diffusion method; type: functional; conditions: Bacillus sp. (in: firmicutes), read-out: DIZ
Procedure, shortened: (§1)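 Disk diffusion on agar plates against marine bacterial isolates from a heavily fouled surface, identified by 16S rRNA sequencing. 5.2 mm sterilized paper disks loaded with 30 µg compound in CH2Cl2, dried 3 h at room temperature, then placed on plates spread with 100 µL overnight culture (10^6 cfu/mL). Inhibition zone diameter read after 24 and 48 h at 26 °C. Cu2O 600 µg/disk positive control, CH2Cl2 solvent control, triplicate.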

[2] = tested on: Brucella pseudogrignonensis; assay: Antibacterial activity against Ochrobactrum pseudogrignonense 21-6PIN at 30 ug/disk after 24 to 48 hrs by disk diffusion method; type: functional; conditions: for zone of inhibition at 30 µg/disc: read-out: DIZ
Procedure, shortened: (§2)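 Marine bacterial isolate from a heavily fouled surface, identified by 16S rRNA gene sequence. Agar disk diffusion: sterilised 5.2 mm paper disks loaded with 30 µg pure compound in CH2Cl2 and dried 3 h at room temperature. Plates were seeded with 100 µL of overnight culture (10^6 cfu/mL) and incubated 24 and 48 h at 26 °C. Read-out was inhibition zone diameter, run in triplicate.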

[3] = tested on: Brucella pseudogrignonensis; assay: Antibacterial activity against Ochrobactrum pseudogrignonense 4-4DEP at 30 ug/disk after 24 to 48 hrs by disk diffusion method; type: functional; conditions: for zone of inhibition at 30 µg/disc: read-out: DIZ; procedure, shortened: as §2
Bacillus sp. [4] = assay: Antibacterial activity against Bacillus sp. 10-6DEP after 24 to 48 hrs by disk diffusion method; type: functional
Procedure, shortened: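 MIC by agar disk diffusion (NCCLS) against Bacillus sp. 10-6DEP. Disks loaded with 30, 16, 8, 4, 2, 1 and 0.5 µg delivered in MeOH. Methanol alone as negative control. Triplicate.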

Oceanobacillus iheyensis = assay: Antibacterial activity against Oceanobacillus iheyensis 31-C at 30 ug/disk after 24 to 48 hrs by disk diffusion method; type: functional; conditions: for zone of inhibition at 30 µg/disc: read-out: DIZ; procedure, shortened: as §1
[5] = tested on: Brucella pseudogrignonensis; assay: Antibacterial activity against Ochrobactrum pseudogrignonense 21-6PIN after 24 to 48 hrs by disk diffusion method; type: functional
Procedure, shortened: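 MIC by agar disk diffusion per NCCLS against the marine isolate 21-6PIN. Loadings per disk were 30, 16, 8, 4, 2, 1 and 0.5 µg, delivered in MeOH, with methanol alone as negative control. Run in triplicate.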

[6] = tested on: Brucella pseudogrignonensis; assay: Antibacterial activity against Ochrobactrum pseudogrignonense 4-4DEP after 24 to 48 hrs by disk diffusion method; type: functional
Kocuria sp. 10-4DEP = assay: Antibacterial activity against Kocuria sp. 10-4DEP at 30 ug/disk after 24 to 48 hrs by disk diffusion method; type: functional; conditions: for zone of inhibition at 30 µg/disc: read-out: DIZ; procedure, shortened: as §1
Alteromonas sp. = assay: Antibacterial activity against Alteromonas sp. 11-6DEP at 30 ug/disk after 24 to 48 hrs by disk diffusion method; type: functional; conditions: for zone of inhibition at 30 µg/disc: read-out: DIZ; procedure, shortened: as §1
Escherichia coli = assay: Antiquorum sensing activity against Escherichia coli pS401 assessed as inhibition of Pseudomonas putida IsoF derived acyl-homoserinelactone-induced bioluminescence upto 200 ug after overnight incubation
Procedure, shortened: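 Biosensor agar overlay. E. coli pS401 and P. putida IsoF grown in LB broth. 15 mL of each culture mixed into LB soft agar (0.8%) and poured over prewarmed LB agar plates. Paper disks received 10 or 20 µL of a 10 mg/mL compound solution. Plates incubated overnight at 37 °C and luminescence imaged. QS inhibition was scored where light was lost but growth around the disk was unaffected.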

Row | Compound | zone of inhibition at 30 µg/disc (Bacillus sp. [1]) | zone of inhibition at 30 µg/disc [2] | zone of inhibition at 30 µg/disc [3] | MIC (Bacillus sp. [4]) | zone of inhibition at 30 µg/disc (Oceanobacillus iheyensis) | MIC [5] | MIC [6] | diameter of the inhibition zone (DIZ) (Kocuria sp. 10-4DEP) | diameter of the inhibition zone (DIZ) (Alteromonas sp.) | diameter of the inhibition zone (DIZ) [3] | diameter of the inhibition zone (DIZ) (Oceanobacillus iheyensis) | diameter of the inhibition zone (DIZ) [2] | Activity (Escherichia coli) | zone of inhibition at 30 µg/disc (Kocuria sp. 10-4DEP) | zone of inhibition at 30 µg/disc (Alteromonas sp.)
1 | C=C(C)[C@H]1CC/C(C)=C/CC[C@@]2(C)O[C@@H]2CC/C(COC(C)=O)=C\[C@@H]1OC(C)=O | 8 mm | ≥ 10 mm | 6 mm | 30 µg | 6 mm | 30 µg | >30 µg | inactive | inactive |  |  |  |  |  | 
2 | C=C(C)[C@@H]1C/C=C(/COC(C)=O)CC[C@H]2O[C@]2(C)CC/C=C(\C)CC1 [KNIGHTOL ACETATE] | 6 mm | 6 mm |  | 30 µg | 6 mm | 8 µg | 8 µg | inactive | inactive | inactive |  |  |  |  | 
3 | C=C(C)[C@H]1CC/C(C)=C/CC[C@@]2(C)O[C@@H]2CC/C(COC(C)=O)=C\[C@@H]1O [ASPERDIOL ACETATE] | 8 mm | ≥ 10 mm |  | 30 µg |  | 30 µg | >30 µg | inactive | inactive | inactive | inactive |  |  |  | 
4 | C=C(C)[C@H]1CC/C(C)=C/C/C=C(/C)[C@@H](O)CC/C(COC(C)=O)=C\[C@@H]1OC(C)=O | 6 mm |  | 6 mm | >30 µg |  | >30 µg |  | inactive | inactive |  | inactive | inactive |  |  | 
5 | C=C(C)[C@H]1CC/C(C)=C/CC[C@@](C)(Cl)[C@H](O)CC/C(COC(C)=O)=C\[C@@H]1OC(C)=O | 8 mm |  | 6 mm | >30 µg | 6 mm | >30 µg |  | inactive | inactive |  |  | inactive |  |  | 
6 | C=C(C)[C@H]1CC/C(C)=C/CC[C@@]2(C)O[C@@H]2CC/C(CO)=C\[C@@H]1O [ASPERDIOL] | 6 mm | 8 mm |  | 4 µg |  | >30 µg |  | inactive | inactive | inactive | inactive |  |  |  | 
7 | C=C(C)[C@@H]1C/C=C(/C=O)CC[C@H]2O[C@]2(C)CC/C=C(\C)CC1 [KNIGHTAL] | 8 mm | 6 mm |  | 16 µg | 6 mm | 8 µg | 8 µg |  |  | inactive |  |  | Active | 8 mm | 6 mm
8 | C=C(C)[C@H]1CC/C(C)=C/C/C=C(\C)[C@H](O)CC/C(COC(C)=O)=C\[C@@H]1OC(C)=O | 8 mm | 8 mm | 6 mm | 30 µg | 6 mm | 30 µg | >30 µg |  |  |  |  |  | Active | 6 mm | 6 mm
9 | C=C1CC/C=C(\C)CC[C@H](C(=C)C)[C@@H](OC(C)=O)/C=C(/COC(C)=O)CC[C@H]1O | 8 mm | 6 mm | 6 mm | >30 µg | 6 mm | >30 µg |  |  | inactive |  |  |  | Active | 6 mm | 
10 | C=C(C)[C@@H]1C/C=C(/CO)CC[C@H]2O[C@]2(C)CC/C=C(\C)CC1 [KNIGHTOL] | ≥ 10 mm | 6 mm |  | 2 µg | 6 mm | 8 µg |  |  |  | inactive |  |  | Active | ≥ 10 mm | 6 mm
